Activity and IC50 data for 4 compounds are collected here from ChEMBL document CHEMBL1143381 (J Med Chem, 2009).

In assay [1] the test system is K562. Kind of assay: Reversal of P-glycoprotein-mediated multidrug resistance in human anthracycline-resistant K562 cells assessed as drug level causing 50% increase in nuclear concentration of pirarubicin by spectrofluorimetry. Format: cell-based. The method in brief:
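K562/DOX cells were grown in RPMI 1640 with 10% FCS at 37 °C, 5% CO2, and kept resistant by a monthly 3-day exposure to 400 nM doxorubicin. Cultures were started at 5 × 10^5 cells/mL and used 24 h later. Pirarubicin uptake was followed as fluorescence decrease at 590 nm (ex 480 nm) in 2 mL buffer at 37 °C.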

For assay [2], the system named is K562. The assay can be described thus: Cytotoxicity against human doxorubicin-sensitive K562 cells after 72 hrs by MTT assay. The format is functional, cell-based. The conditions noted are these: K562, 72 h. The method in brief:
(§1)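 MTT assay: cells seeded at 3000/well with doxorubicin (0.001–0.1 µM in K562; 0.1–10 µM in K562/DOX), alone or with modulator, for 72 h at 37 °C. Doxorubicin IC50 is the 50% drop in MTT conversion versus untreated cells, read from plots. RF is the IC50 without modulator divided by the IC50 with modulator. Values are mean ± SE of ≥3 runs, or mean of two runs, in quadruplicate cultures.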
Background: Formazan colour is commonly taken as a measure of viable cells.

In assay [3] the test system is K562. Kind of assay: Cytotoxicity against human doxorubicin-resistant K562 cells expressing Pgp after 72 hrs by MTT assay. The format is functional, cell-based. The note with it: K562, 72 h. The method in brief:
as §1

Assay [4] deals with K562. Kind of assay: Potentiation of doxorubicin-induced growth inhibition in human doxorubicin-resistant K562 cells expressing Pgp at 1 uM after 72 hrs by MTT assay. Format: functional, cell-based. The method in brief:
as §1

Assay [5] concerns K562. The assay can be described thus: Cytotoxicity against human doxorubicin-resistant K562 cells expressing Pgp assessed as cell viability by trypan blue exclusion assay. Format: functional.
The test system of assay [6] is K562. The assay can be described thus: Potentiation of doxorubicin-induced growth inhibition in human doxorubicin-resistant K562 cells expressing Pgp at 3 uM after 72 hrs by MTT assay. Format: functional, cell-based. The method in brief: as §1

Activity calls are given as the source filed them. The rule behind the calls is not given here.

Take `COc1ccc(C(C#N)(CCCNCc2c3ccccc3cc3ccccc23)C(C)C)cc1OC` (configuration not stated): the Activity in assay [1] was determined as 0.05 µM. By IC50 is commonly meant the point on the concentration scale where inhibition reaches its midpoint. On to `COc1cccc2c1C(=O)c1c(O)c3c(c(O)c1C2=O)C[C@@](O)(C(=O)CO)C[C@@H]3O[C@H]1C[C@H](N)[C@H](O)[C@H](C)O1` [DOXORUBICIN], for which the 50% inhibitory concentration (IC50) in assay [2] was 32 nM; in assay [3], 2840 nM. As to `COc1ccc(CCN(C)CCCC(C#N)(c2ccc(OC)c(OC)c2)C(C)C)cc1OC` (configuration not stated), the result in assay [4] and in assay [6] was Active. Also, the Activity in assay [5] is listed as above 95%. For `COc1cc(C(=O)OCCCN(C)CCCOC(=O)c2c3ccccc3cc3ccccc23)cc(OC)c1OC`, the Activity in assay [1] came to 0.6 µM.
